Measurements: ChEMBL document CHEMBL5303300, “EUbOPEN Chemogenomics Library - Multiplex” (2023)
“And” between values parts separate entries of the source, which are not always exact repeats. Identical values can stand only once.

What was measured:
Fibroblast = assay: Multiplex assay against human fibroblast; format: toxicity, cell-based; settings: number of replicates 2
Summary of the method: (§1)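 Live cells carried four stains from seeding: Hoechst33342, BioTracker Green Microtubule Cytoskeleton Dye, MitoTracker Red and Annexin V Alexa Fluor 680. They were imaged on a CQ1 microscope at 37°C and 5% CO2 after compound addition. Using CellPathfinder machine-learning gating, cells were split into Hoechst high-intensity objects or normal cells, normal cells into healthy, pyknosed or fragmented nuclei, and pyknosed cells into mitotic or apoptotic; tubulin, mitochondrial-mass and membrane-permeability phenotypes are per cents of healthy-nucleus cells.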

HEK-293T = assay: Multiplex assay against HEK293T; format: toxicity, cell-based; settings: human, number of replicates 2; summary of the method: as §1
[1] = 12 h, 1 µM, compound concentration 1 uM
[2] = 12 h, 10 µM, compound concentration 10 uM
[3] = 24 h, 1 µM, compound concentration 1 uM
[4] = 24 h, 10 µM, compound concentration 10 uM
[5] = 48 h, 1 µM, compound concentration 1 uM
[6] = 48 h, 10 µM, compound concentration 10 uM

## CC(=O)N(CCN(C)C)c1ccc(N/C(=C2\C(=O)Nc3cc(Cl)ccc32)c2ccccc2)cn1
Fibroblast; [1]
  Population Apoptotic (%): 45% and 32%
  Population Fragmented Nuclei (%): 15% and 19%
  Population Healthy Nuclei (%): 54% and 64%
  Population Hoechst High Intensity Objects (%): 0%
  Population Membrane Permeable-Phenotype (%): 13% and 3%
  Population Mitochondria Different-Phenotype (%): 2% and 4%
  Population Mitotic Cells (%): 54% and 67%
  Population Normal (%): 100%
  Population Pyknosed Nuclei (%): 30% and 16%
  Population Tubulin-Different-Phenotype (%): 26% and 21%
  Total Cell Count: 176 and 230
Fibroblast; [2]
  Population Apoptotic (%): 60% and 50%
  Population Fragmented Nuclei (%): 15% and 20%
  Population Healthy Nuclei (%): 50% and 56%
  Population Hoechst High Intensity Objects (%): 0%
  Population Membrane Permeable-Phenotype (%): 6% and 10%
  Population Mitochondria Different-Phenotype (%): 35% and 27%
  Population Mitotic Cells (%): 39% and 50%
  Population Normal (%): 100% and 99%
  Population Pyknosed Nuclei (%): 33% and 22%
  Population Tubulin-Different-Phenotype (%): 88% and 81%
  Total Cell Count: 151 and 211
Fibroblast; [3]
  Population Apoptotic (%): 60% and 63%
  Population Fragmented Nuclei (%): 17% and 22%
  Population Healthy Nuclei (%): 56% and 62%
  Population Hoechst High Intensity Objects (%): 0%
  Population Membrane Permeable-Phenotype (%): 7%
  Population Mitochondria Different-Phenotype (%): 1% and 4%
  Population Mitotic Cells (%): 39% and 36%
  Population Normal (%): 99%
  Population Pyknosed Nuclei (%): 26% and 15%
  Population Tubulin-Different-Phenotype (%): 25% and 24%
  Total Cell Count: 176 and 221
Fibroblast; [4]
  Population Apoptotic (%): 81% and 82%
  Population Fragmented Nuclei (%): 17% and 15%
  Population Healthy Nuclei (%): 41% and 46%
  Population Hoechst High Intensity Objects (%): 2% and 0%
  Population Membrane Permeable-Phenotype (%): 8% and 3%
  Population Mitochondria Different-Phenotype (%): 63% and 70%
  Population Mitotic Cells (%): 18% and 17%
  Population Normal (%): 97% and 100%
  Population Pyknosed Nuclei (%): 41% and 37%
  Population Tubulin-Different-Phenotype (%): 90% and 83%
  Total Cell Count: 149 and 170
Fibroblast; [5]
  Population Apoptotic (%): 80% and 68%
  Population Fragmented Nuclei (%): 19% and 25%
  Population Healthy Nuclei (%): 59% and 61%
  Population Hoechst High Intensity Objects (%): 0%
  Population Membrane Permeable-Phenotype (%): 9% and 7%
  Population Mitochondria Different-Phenotype (%): 2% and 5%
  Population Mitotic Cells (%): 20% and 31%
  Population Normal (%): 99% and 100%
  Population Pyknosed Nuclei (%): 21% and 13%
  Population Tubulin-Different-Phenotype (%): 36% and 29%
  Total Cell Count: 167 and 217
Fibroblast; [6]
  Population Apoptotic (%): 94% and 95%
  Population Fragmented Nuclei (%): 25% and 23%
  Population Healthy Nuclei (%): 25% and 17%
  Population Hoechst High Intensity Objects (%): 0%
  Population Membrane Permeable-Phenotype (%): 15% and 6%
  Population Mitochondria Different-Phenotype (%): 48% and 43%
  Population Mitotic Cells (%): 5% and 4%
  Population Normal (%): 99% and 100%
  Population Pyknosed Nuclei (%): 48% and 58%
  Population Tubulin-Different-Phenotype (%): 89% and 81%
  Total Cell Count: 152 and 178
HEK-293T; [1]
  Population Apoptotic (%): 32% and 41%
  Population Fragmented Nuclei (%): 2%
  Population Healthy Nuclei (%): 84% and 85%
  Population Hoechst High Intensity Objects (%): 5%
  Population Membrane Permeable-Phenotype (%): 2% and 3%
  Population Mitochondria Different-Phenotype (%): 23% and 26%
  Population Mitotic Cells (%): 67% and 58%
  Population Normal (%): 94%
  Population Pyknosed Nuclei (%): 12%
  Population Tubulin-Different-Phenotype (%): 65% and 70%
  Total Cell Count: 666 and 654
HEK-293T; [2]
  Population Apoptotic (%): 64% and 79%
  Population Fragmented Nuclei (%): 3% and 4%
  Population Healthy Nuclei (%): 77% and 71%
  Population Hoechst High Intensity Objects (%): 14% and 17%
  Population Membrane Permeable-Phenotype (%): 1% and 3%
  Population Mitochondria Different-Phenotype (%): 93% and 91%
  Population Mitotic Cells (%): 35% and 20%
  Population Normal (%): 85% and 82%
  Population Pyknosed Nuclei (%): 19% and 24%
  Population Tubulin-Different-Phenotype (%): 90% and 92%
  Total Cell Count: 227 and 197
HEK-293T; [3]
  Population Apoptotic (%): 28%
  Population Fragmented Nuclei (%): 1% and 4%
  Population Healthy Nuclei (%): 89% and 87%
  Population Hoechst High Intensity Objects (%): 6% and 7%
  Population Membrane Permeable-Phenotype (%): 1% and 3%
  Population Mitochondria Different-Phenotype (%): 12% and 10%
  Population Mitotic Cells (%): 71%
